Screens from PubChem BioAssay.
KCNK3 block – human KCNK3 channel inhibition, primary screen | CHO-KCNK3 thallium flux, FluxOR fluorescence; active compounds read low | B-score at 10 µM | hit rate 0.84% among 340,000 | AID 602410;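 active = B-score under library mean minus 4 SD, starting fluorescence ratio at most library mean plus 5 SD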;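 note: more negative B-score means stronger inhibition of thallium flux through KCNK3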
hERG protect – shields human hERG channel from block by proarrhythmic agents; hit rate 0.51% among 310,000; activation (rescue from dofetilide block), less the hit threshold, % at 10 µM; Q12809; CHO-hERG, FluxOR thallium flux, dofetilide IC70 present;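 active = activation above the mean of controls blocked by dofetilide plus 5 SD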;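 note: thallium influx through hERG after potassium depolarization seen as dye fluorescence rise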
Target sequence (Q12809 whole entry, looked up): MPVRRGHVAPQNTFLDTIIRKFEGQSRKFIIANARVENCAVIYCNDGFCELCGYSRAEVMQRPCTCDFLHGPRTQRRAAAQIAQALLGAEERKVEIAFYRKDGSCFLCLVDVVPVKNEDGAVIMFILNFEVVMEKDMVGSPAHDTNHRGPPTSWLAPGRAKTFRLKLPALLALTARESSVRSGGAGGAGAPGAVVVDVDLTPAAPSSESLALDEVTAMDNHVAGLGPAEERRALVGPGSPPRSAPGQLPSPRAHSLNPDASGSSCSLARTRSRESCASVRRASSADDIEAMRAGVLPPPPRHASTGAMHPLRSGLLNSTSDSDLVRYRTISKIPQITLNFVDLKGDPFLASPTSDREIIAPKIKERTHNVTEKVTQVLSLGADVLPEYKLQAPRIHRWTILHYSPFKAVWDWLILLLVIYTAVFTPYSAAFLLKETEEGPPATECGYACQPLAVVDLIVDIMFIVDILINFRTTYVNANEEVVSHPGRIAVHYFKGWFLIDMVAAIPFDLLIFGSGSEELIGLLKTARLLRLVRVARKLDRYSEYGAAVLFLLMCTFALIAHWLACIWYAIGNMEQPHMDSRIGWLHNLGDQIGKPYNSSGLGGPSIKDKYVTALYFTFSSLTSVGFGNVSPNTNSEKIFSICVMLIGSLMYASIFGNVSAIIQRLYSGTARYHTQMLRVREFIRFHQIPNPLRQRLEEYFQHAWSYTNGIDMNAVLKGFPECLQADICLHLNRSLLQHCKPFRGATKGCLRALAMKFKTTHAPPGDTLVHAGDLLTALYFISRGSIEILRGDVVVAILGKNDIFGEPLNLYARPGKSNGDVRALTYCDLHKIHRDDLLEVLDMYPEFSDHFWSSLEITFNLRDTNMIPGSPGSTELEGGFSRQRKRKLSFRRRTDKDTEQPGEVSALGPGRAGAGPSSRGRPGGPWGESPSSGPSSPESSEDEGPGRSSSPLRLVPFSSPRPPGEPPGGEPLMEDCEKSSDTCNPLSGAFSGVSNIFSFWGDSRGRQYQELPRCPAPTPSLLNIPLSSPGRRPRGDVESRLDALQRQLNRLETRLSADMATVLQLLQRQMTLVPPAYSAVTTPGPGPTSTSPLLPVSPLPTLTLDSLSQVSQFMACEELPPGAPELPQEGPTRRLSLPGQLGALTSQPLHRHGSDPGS
KCNQ1 act – human KCNQ1 channel potentiation or activation | AID 2648 | CHO-K1 KCNQ1, thallium flux FluxOR fluorescence; active compounds read high | B-score at 10 µM | hit rate 0.35% among 310,000 | P51787;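 active = fluorescence ratio B-score, a plate-corrected score, at least three library SD, with initial intensity B-score within 5 SD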
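Assay system: CHO-K1 cells stably expressing KCNQ1; Medium: assay buffer with matched DMSO; Also added: K+/Tl+ depolarizing stimulus; Dosing: single dose; Timing: dye 90 min, compound 20 min, room temperature; Measured by: kinetic FluxOR thallium fluorescence, 10-s 1-Hz baseline, 110-s post-stimulus read; Read-out: peak-minus-minimum fluorescence over initial fluorescence, negative-control normalized, B-scored.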
Kir21 block – blocks the mouse Kir2.1 inward-rectifier potassium channel. hit rate 0.85% among 310,000. HEK293-Kir2.1, FluxOR thallium flux fluorescence; active compounds read low. AID 1672. P35561. B-score at 10 µM;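 active = fluorescence ratio B-score at or below minus 3 SD of library scores, with starting-brightness B-score within 2 SD, cut at about -4.2 in these data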;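 note: channel flux triggered by added potassium and thallium sulfate stimulus; B-score of peak minus minimum fluorescence over baseline after thallium stimulus; more negative B-score means stronger Kir2.1 block with less thallium influx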
KCNK9 block – blocks the human KCNK9 two-pore domain potassium channel. HEK293 KCNK9, FluxOR thallium flux fluorescence; active compounds read low. hit rate 1.2% among 310,000. B-score at 10 µM. Q9NPC2;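 active = ratio B-score over 3 SD below the library mean, with starting fluorescence within 5 SD of its mean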;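 note: negative B-score means less thallium flux so channel inhibition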
KCNQ1 block – inhibitors of human KCNQ1 potassium channel; P51787; CHO-K1 KCNQ1, FluxOR thallium flux fluorescence; active compounds read high; B-score at 10 µM; hit rate 1.3% among 310,000; AID 2642;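 active = compounds whose thallium flux B-score, printed positive for inhibition, exceeds three library SD while starting fluorescence stays within three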;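 note: channel opened by potassium depolarization with thallium stimulus after 20 min compound exposure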
KCNK3 confirm – confirmation of human KCNK3 two-pore domain potassium channel inhibitors | shares compounds with KCNK3 block | CHO-KCNK3 thallium flux, FluxOR fluorescence; 0% buffer, 100% carvedilol maximal block | ratio percent of control, % at 10 µM | hit rate 99% among 2,400 | AID 651638;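 active = ratio percent of control, averaged over triplicates, above buffer control mean plus 5 SD, cut at about 64% in these data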;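 note: ratio is the fluorescence rise from min to max over baseline after thallium stimulus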
KCNK3 noninduced – activity in cells without induced KCNK3 expression | shares compounds with KCNK3 block | non-induced KCNK3 parental cells, FluxOR thallium flux; active compounds read low | AID 651747 | hit rate 40% among 2,400 | thallium flux ratio (lower = more inhibition) at 10 µM;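 active = thallium flux ratio, averaged over three wells, more than 5 SD below the buffer control mean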;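 note: host cells are CHO cells without KCNK3 induction; ratio is peak minus trough fluorescence over baseline then normalized to buffer controls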
* = called active by the depositor. Rows were chosen to be rich in hits. Some 3.7% of all compounds tested hit in one or more screens of this group.

What do the screens show for `CCOC(=O)c1ccccc1NC(=O)c1ccc2c(SCC(=O)O)c3c(nc2c1)CCCC3`?
KCNK3 block: -9.7*; hERG protect: -36; KCNQ1 act: inactive; Kir21 block: 0.41; KCNK9 block: inactive; KCNQ1 block: inactive; KCNK3 confirm: 123*; KCNK3 noninduced: inactive

How did COc1cccc(CN2C(=NC(=O)C3CC3)SC3CS(=O)(=O)CC32)c1 (stereo not given) do in these assays?
KCNK3 block: inactive; hERG protect: -8; KCNQ1 act: inactive; Kir21 block: -0.64; KCNK9 block: inactive; KCNQ1 block: inactive

Results for CCOc1ccccc1NC(=O)N1CCc2ccccc2C1 ?
KCNK3 block: -9*; hERG protect: -15; KCNQ1 act: inactive; Kir21 block: 0.91; KCNK9 block: inactive; KCNQ1 block: inactive; KCNK3 confirm: 84*; KCNK3 noninduced: inactive

How did Cc1ccsc1C(=O)N1CCCC(CCC(=O)N2CCN(c3ccccn3)CC2)C1 (stereo not given) do in these assays?
KCNK3 block: inactive; hERG protect: -1; KCNQ1 act: inactive; Kir21 block: -0.91; KCNK9 block: inactive; KCNQ1 block: inactive

Results for S=C(NCc1ccccc1)Nc1ccc(Cl)cc1 ?
KCNK3 block: inactive; hERG protect: -6; KCNQ1 act: inactive; Kir21 block: -0.44; KCNK9 block: inactive; KCNQ1 block: inactive

What do the screens show for `COC(=O)C1=C(C)N(C)C(C)=C(C(=O)OC)C1c1ccc(F)c(Br)c1`?
KCNK3 block: -9.1*; hERG protect: -14; KCNQ1 act: inactive; Kir21 block: -0.99; KCNK9 block: inactive; KCNQ1 block: inactive; KCNK3 confirm: 110*; KCNK3 noninduced: inactive

How did COc1cccc(CNC(=O)c2cc3c(C)nc4ccccc4c3o2)c1 do in these assays?
KCNK3 block: inactive; hERG protect: -14; KCNQ1 act: inactive; Kir21 block: 0.92; KCNK9 block: inactive; KCNQ1 block: inactive

How did CC(C)CNC(=O)C(=O)NCC1OCCCN1S(=O)(=O)c1cccs1 (stereo not given) do in these assays?
KCNK3 block: inactive; hERG protect: -13; KCNQ1 act: inactive; Kir21 block: -0.53; KCNK9 block: inactive; KCNQ1 block: inactive

What do the screens show for `CCOC(=O)c1ccc(NC(=O)N2CCN(Cc3ccccc3)CC2)cc1`?
KCNK3 block: inactive; hERG protect: -11; KCNQ1 act: inactive; Kir21 block: -0.25; KCNK9 block: inactive; KCNQ1 block: inactive

How did Cc1ccc(NC(=O)C(=O)NCc2ccc(/C=C(/C#N)C(=O)NCc3cccnc3)o2)cc1 do in these assays?
KCNK3 block: inactive; hERG protect: -8; KCNQ1 act: inactive; Kir21 block: -0.19; KCNK9 block: inactive; KCNQ1 block: inactive

How did O=C(Nc1ccccc1Cl)c1ccc(=O)[nH]n1 do in these assays?
KCNK3 block: inactive; hERG protect: 1; KCNQ1 act: inactive; Kir21 block: -1.3; KCNK9 block: inactive; KCNQ1 block: inactive

How did COc1ccccc1C(=O)NCCC(=O)N(Cc1ccco1)Cc1cccs1 do in these assays?
KCNK3 block: inactive; hERG protect: -11; KCNQ1 act: inactive; Kir21 block: -4.2; KCNK9 block: inactive; KCNQ1 block: inactive

Results for O=C(Nc1ccc2c(c1)N(S(=O)(=O)c1cccs1)CCC2)c1c(F)cccc1F ?
KCNK3 block: -8.7*; hERG protect: -14; KCNQ1 act: inactive; Kir21 block: 0.95; KCNK9 block: inactive; KCNQ1 block: inactive; KCNK3 confirm: 101*; KCNK3 noninduced: inactive

What do the screens show for `O=C(CCSc1nc(-c2ccco2)cc(C(F)(F)F)n1)N1CCCc2ccccc21`?
KCNK3 block: -9.9*; hERG protect: -6; KCNQ1 act: inactive; Kir21 block: -1.5; KCNK9 block: inactive; KCNQ1 block: inactive; KCNK3 confirm: 100*; KCNK3 noninduced: inactive

How did Cc1cccc(C)c1NC(=O)CN(C)CC(=O)Nc1ccc(F)c(Cl)c1 do in these assays?
KCNK3 block: -12*; hERG protect: 2; KCNQ1 act: inactive; Kir21 block: 0.09; KCNK9 block: inactive; KCNQ1 block: inactive; KCNK3 confirm: 82*; KCNK3 noninduced: inactive

Results for O=[N+]([O-])c1ccc2nc(-c3ccc(OC(F)F)cc3)cn2c1 ?
KCNK3 block: inactive; hERG protect: -15; KCNQ1 act: inactive; Kir21 block: -1.4; KCNK9 block: inactive; KCNQ1 block: inactive

How did Cc1ccc(NS(=O)(=O)c2ccc(-c3cnc(C4CC4)o3)cc2)c(C)c1 do in these assays?
KCNK3 block: -10*; hERG protect: -6; KCNQ1 act: inactive; Kir21 block: 0.68; KCNK9 block: inactive; KCNQ1 block: inactive; KCNK3 confirm: 132*; KCNK3 noninduced: 0.14*

How did COc1ccc(CN(C)CC(=O)Nc2cccc3ccccc23)cc1F do in these assays?
KCNK3 block: -11*; hERG protect: -14; KCNQ1 act: inactive; Kir21 block: 1.2; KCNK9 block: inactive; KCNQ1 block: inactive; KCNK3 confirm: 91*; KCNK3 noninduced: inactive

Results for COc1cc(C(=O)NC(C)C2CC3CCC2C3)ccc1OC(F)F (stereo not given) ?
KCNK3 block: -12*; KCNK3 confirm: 110*; KCNK3 noninduced: 0.12*

Results for COc1cc(/C=C2\SC(c3ccc(C)cc3)=NC2=O)ccc1O ?
KCNK3 block: -9.4*; hERG protect: -4; KCNQ1 act: inactive; Kir21 block: -0.1; KCNK9 block: inactive; KCNQ1 block: inactive; KCNK3 confirm: 142*; KCNK3 noninduced: 0.099*

What do the screens show for `FC(F)(F)c1ccccc1NC(=S)Nc1cccc(Cl)c1`?
KCNK3 block: -9.6*; hERG protect: -10; KCNQ1 act: inactive; Kir21 block: -0.63; KCNK9 block: inactive; KCNQ1 block: 8*; KCNK3 confirm: 93*; KCNK3 noninduced: inactive

Results for O=C(NCCSc1c[nH]c2ccccc12)c1c(F)cccc1F ?
KCNK3 block: -10*; hERG protect: -18; KCNQ1 act: inactive; Kir21 block: 0.48; KCNK9 block: inactive; KCNQ1 block: inactive; KCNK3 confirm: 101*; KCNK3 noninduced: inactive

What do the screens show for `Cc1ccc(C(C)C)c(OCCCN2C(=O)NC(C)(C)C2=O)c1`?
KCNK3 block: inactive; hERG protect: -15; KCNQ1 act: inactive; Kir21 block: -2.5; KCNK9 block: inactive; KCNQ1 block: inactive

What do the screens show for `COCC(C)n1c(SCc2cc(C(=O)OC)c(C)o2)nc2ccccc2c1=O` (stereo not given)?
KCNK3 block: -8.9*; hERG protect: -12; KCNQ1 act: inactive; Kir21 block: -1.3; KCNK9 block: inactive; KCNQ1 block: inactive; KCNK3 confirm: 90*; KCNK3 noninduced: inactive
